Data as given in ChEMBL document CHEMBL2062413, “Design of β-amyloid aggregation inhibitors from a predicted structural motif” (J Med Chem, 2012).
Values belong to the molecule of their own block, whether it stands above or below them. The source made the active and inactive calls. The calls are words filed in the database; no cut-off is given here.

How the values were obtained:
[1] = Drug degradation in aqueous buffer assessed as (E)-N-(2-(3,5-dichloro-2-hydroxybenzylideneamino)-4-methylphenyl)benzo[b]oxirene-3-sulfonamide formation up to 24 hrs by LC-MS analysis at pH 7.4; type: physicochemical; settings: pH 7.4, 24 h
[2] = Drug degradation in aqueous buffer assessed as N-(2-amino-4-methylphenyl)-4-chlorobenzenesulfonamide formation up to 24 hrs by LC-MS analysis at pH 7.4; type: physicochemical; settings: pH 7.4, 24 h
[3] = molecular target: T1, Amyloid-beta precursor protein (Homo sapiens, UniProt P05067); experiment: Inhibition of amyloid beta42 aggregation assessed as reduction in fluorescence after 4 days by thioflavin T-based fluorometry
T1 sequence (P05067 whole entry): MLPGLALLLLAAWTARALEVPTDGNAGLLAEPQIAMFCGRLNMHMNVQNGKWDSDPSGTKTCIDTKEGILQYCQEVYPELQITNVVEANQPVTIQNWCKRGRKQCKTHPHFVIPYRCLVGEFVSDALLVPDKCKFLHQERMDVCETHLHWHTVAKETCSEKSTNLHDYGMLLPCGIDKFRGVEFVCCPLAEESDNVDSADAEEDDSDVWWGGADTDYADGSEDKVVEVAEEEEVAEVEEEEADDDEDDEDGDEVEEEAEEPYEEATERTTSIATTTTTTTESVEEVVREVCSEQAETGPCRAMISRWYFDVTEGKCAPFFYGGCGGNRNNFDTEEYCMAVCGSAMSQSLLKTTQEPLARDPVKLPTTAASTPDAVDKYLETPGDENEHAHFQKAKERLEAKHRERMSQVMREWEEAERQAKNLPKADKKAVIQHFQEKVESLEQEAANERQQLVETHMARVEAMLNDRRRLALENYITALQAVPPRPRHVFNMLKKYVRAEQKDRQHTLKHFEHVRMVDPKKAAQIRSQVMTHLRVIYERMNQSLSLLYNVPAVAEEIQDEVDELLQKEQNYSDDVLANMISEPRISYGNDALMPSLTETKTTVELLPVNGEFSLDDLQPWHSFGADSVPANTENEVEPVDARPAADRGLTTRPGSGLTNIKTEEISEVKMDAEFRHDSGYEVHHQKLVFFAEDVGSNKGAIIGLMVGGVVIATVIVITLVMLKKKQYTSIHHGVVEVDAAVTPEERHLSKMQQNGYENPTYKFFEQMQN
Summary of the method: (§1)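 Aβ42 at 25 μM was incubated with a range of compound concentrations in triplicate at 37°C with shaking for four days, read at t=0 and t=4 d. Compound was taken from a 10 mM DMSO stock diluted in PBS. Aliquots were added to 25 μM ThT in 50 mM glycine, pH 8, for 5 min, then read at ex 446/em 490 nm. IC50 was taken from % fluorescence of untreated control.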

[4] = molecular target: T1, Amyloid-beta precursor protein; experiment: Inhibition of amyloid beta42 aggregation assessed as reduction in fluorescence measured immediately post-compound addition by thioflavin T-based fluorometry; summary of the method: as §1
[5] = Drug degradation in aqueous buffer assessed as 3,5-dichloro-2-hydroxybenzaldehyde formation up to 24 hrs by LC-MS analysis at pH 7.4; type: physicochemical; settings: pH 7.4, 24 h
[6] = Drug degradation in aqueous buffer assessed as N-(2-amino-4-methylphenyl)benzo[b]oxirene-3-sulfonamide formation up to 24 hrs by LC-MS analysis at pH 7.4; type: physicochemical; settings: pH 7.4, 24 h
[7] = molecular target: T1, Amyloid-beta precursor protein; experiment: Inhibition of amyloid beta42 aggregation assessed as inhibition of fibril formation at 25 uM after 5 days by circular dichroism
Summary of the method: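 Circular dichroism: 25 μM Aβ42 alone or mixed 1:1 with 25 μM compound, incubated at 37°C with orbital shaking at 200 rpm. Spectra taken every 24 h for 5 days at 37°C in a 1-mm cell, 190–260 nm, 0.2-nm resolution, 1-nm bandwidth, background-subtracted and averaged. Compound dissolved to 10 mM in NaOH, then diluted in PBS.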

PC-12 = experiment: Cytotoxicity against rat PC12 cells assessed as reduction in cell viability at 50 uM after 48 hrs by MTT assay; type: cell-based; settings: pc-12, 48 h
[8] = Inhibition of amyloid beta42 assessed as decrease in mature fibril formation at 25 uM after 4 days by […] electron microscopy
Summary of the method: (§2)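 Negative-stain TEM: 25 μM Aβ42 alone or with 25 μM compound (1:1), incubated four days at 37°C. Aliquots spotted 2 min on glow-discharged carbon-coated Formvar grids and stained with 1% uranyl acetate.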

[9] = Inhibition of amyloid beta42 assessed as increase in amorphous aggregates at 25 uM after 4 days by […] electron microscopy; summary of the method: as §2

Drug degradation [1]: Active
Structure (SMILES): Cc1ccc(NS(=O)(=O)c2ccc3c(c2)O3)c(/N=C/c2cc(Cl)cc(Cl)c2O)c1

Drug degradation [2]: Active
IC50 [3]: 23 µM
inhibition [3]: Dose-dependent effect
IC50 [4]: 30 µM
Structure (SMILES): Cc1ccc(NS(=O)(=O)c2ccc(Cl)cc2)c(N)c1

inhibition [3]: inactive
Drug degradation [5]: Active
Structure (SMILES): O=Cc1cc(Cl)cc(Cl)c1O

Drug degradation [6]: Active
Structure (SMILES): Cc1ccc(NS(=O)(=O)c2ccc3c(c2)O3)c(N)c1

inhibition [7]: Active
inhibition [8]: Active
IC50 [3]: 13 µM
inhibition [3]: Dose-dependent effect
inhibition [9]: Active
IC50 [4]: 62 µM
Structure (SMILES): Cc1ccc(NS(=O)(=O)c2ccc(Cl)cc2)c(/N=C/c2cc(Cl)cc(Cl)c2O)c1
Activity (PC-12): 40%
